Assay results from different studies.
Each line is one published result; the experiments were not run side by side.
ABL1 F317I phosphorylated: Tyrosine-protein kinase ABL1, phosphorylated (ABL1, Homo sapiens, UniProt P00519, F317I)
ABL1 H396P non-phosphorylated: Tyrosine-protein kinase ABL1, non-phosphorylated (ABL1, Homo sapiens, UniProt P00519, H396P)
ABL1 F317L phosphorylated: Tyrosine-protein kinase ABL1, phosphorylated (ABL1, Homo sapiens, UniProt P00519, F317L)
ABL1 F317L non-phosphorylated: Tyrosine-protein kinase ABL1, non-phosphorylated (ABL1, Homo sapiens, UniProt P00519, F317L)
ABL1 T315I phosphorylated: Tyrosine-protein kinase ABL1, phosphorylated (ABL1, Homo sapiens, UniProt P00519, T315I)
ABL1 Q252H phosphorylated: Tyrosine-protein kinase ABL1, phosphorylated (ABL1, Homo sapiens, UniProt P00519, Q252H)
ABL1 M351T: Tyrosine-protein kinase ABL1 (ABL1, Homo sapiens, UniProt P00519, M351T)
ABL1 H396P phosphorylated: Tyrosine-protein kinase ABL1, phosphorylated (ABL1, Homo sapiens, UniProt P00519, H396P)

| Compound | target | observed | method | concentration | remaining binding |
| --- | --- | --- | --- | --- | --- |
| O=C1NC(c2ccccn2)Sc2ccccc21 (stereo not shown) | Tyrosine-protein kinase ABL1, phosphorylated (ABL1, Homo sapiens, UniProt P00519, E255K) | binding | competition with immobilised ligand | 1 µM | 77% |
| O=C(NCCCN1CCOCC1)c1ccc(Nc2nccc(-c3cc4ccccc4s3)n2)cc1 | ABL1 F317I phosphorylated | binding | competition with immobilised ligand | 1 µM | 84% |
| O=C(N[C@H]1CCCCC/C=C\C2C[C@@]2(C(=O)O)NC(=O)[C@@H]2C[C@@H](Oc3ccncc3)CN2C1=O)OC1CCCC1 (stereo partly shown) | Tyrosine-protein kinase ABL1, phosphorylated (ABL1, Homo sapiens, UniProt P00519, M351T) | binding | competition with immobilised ligand | 1 µM | 89% |
| Nc1ncc2c(n1)-c1c([nH]c3ccc(C#CC4CC4)cc13)CCCC2 | ABL1 H396P non-phosphorylated | binding | competition with immobilised ligand | 1 µM | 93% |
| O=C(c1ccc(Nc2ncc(Cl)c(-c3ccc(Cl)s3)n2)cc1)N1CCC(N2CCCC2)CC1 | ABL1 F317L phosphorylated | binding | competition with immobilised ligand | 1 µM | 58% |
| CO[C@H]1CC[C@H](CNc2ccc(S(=O)(=O)NC(=O)c3ccc(N4CCN(CC5=C(c6ccc(Cl)cc6)CC(C)(C)CC5)CC4)cc3Oc3cnc4[nH]ccc4c3)cc2[N+](=O)[O-])CC1 | Tyrosine-protein kinase ABL1, non-phosphorylated (ABL1, Homo sapiens, UniProt P00519) | cell-free assay | competition with immobilised ligand | 1 µM | 71% |
| O=C(Nc1c[nH]nc1C(=O)NC1CCNCC1)c1cc(F)cc(F)c1 | ABL1 H396P non-phosphorylated | binding | competition with immobilised ligand | 1 µM | 90% |
| C=CC(=O)N1CCC(C(=O)NCC(=O)N2CCN(c3nc(-c4cnc(N)nc4C(F)F)nc(N4CCOCC4)n3)CC2)CC1 | ABL1 F317L non-phosphorylated | binding | competition with immobilised ligand | 1 µM | 90% |
| O=C(NCCCN1CCOCC1)c1ccc(Nc2ncc(Cl)c(-c3ccc(Cl)s3)n2)cc1 | ABL1 T315I phosphorylated | binding | competition with immobilised ligand | 1 µM | 2.5% |
| N#CC1(c2ccccn2)CCN(Cc2cc(C(=O)N3CCCC3)c(=O)n3ccccc23)CC1 | ABL1 Q252H phosphorylated | cell-free assay | competition with immobilised ligand | 1 µM | 90% |
| COc1cnc(Nc2cccc(S(N)(=O)=O)c2)nc1N1CCN(c2ccccc2)CC1 | ABL1 F317I phosphorylated | binding | competition with immobilised ligand | 1 µM | 98% |
| COc1ncc2cc3ccccc3nc2c1C#N | ABL1 T315I phosphorylated | cell-free assay | competition with immobilised ligand | 5 µM | 89% |
| CNC(=O)[C@@H]1CC[C@@H](n2c(-c3ccc4cnccc4c3)nc3ccc(C(=O)NCc4cccc(C(N)=O)c4)cc32)C1 | Tyrosine-protein kinase ABL1, non-phosphorylated (ABL1, Homo sapiens, UniProt P00519, Q252H) | binding | competition with immobilised ligand | 1 µM | 87% |
| CN(CCCC(F)(F)F)c1nccc(-c2cnn3ncccc23)n1 | Tyrosine-protein kinase ABL1 (ABL1, Homo sapiens, UniProt P00519, F317L) | binding | – | 1 µM | 100% |
| Cc1cc(-n2nc(Cc3cc(F)cc(C(F)(F)F)c3)nc2C)ccc1C(N)=O | ABL1 F317L phosphorylated | cell-free assay | competition with immobilised ligand | 1 µM | 100% |
| c1cncc(-c2cccc(Nc3nccc(NC4CCCCC4)n3)c2)c1 | ABL1 F317L non-phosphorylated | binding | competition with immobilised ligand | 10 µM | 81% |

| Compound | target | observed | method | concentration | remaining binding |
| --- | --- | --- | --- | --- | --- |
| O=C(NS(=O)(=O)c1ccc(NCC2CCOCC2)c([N+](=O)[O-])c1)c1ccc(N2CCN(Cc3ccc(C(F)(F)F)cc3-c3ccc(Cl)cc3)CC2)cc1Oc1cnc2[nH]ccc2c1 | ABL1 F317I phosphorylated | binding | – | 1 µM | 100% |
| CN(c1nccc(-c2cnn3ncccc23)n1)C1CC1 | ABL1 M351T | binding | – | 1 µM | 100% |
| Cc1cnc(Nc2ccc(C(=O)N3CCC(N4CCCC4)CC3)cc2)nc1-c1cc2ccccc2s1 | ABL1 T315I phosphorylated | binding | competition with immobilised ligand | 1 µM | 2.1% |
| CNC(=O)Nc1ccc2c(c1)[C@@]1(CC2)OC(=O)N(CC(=O)N(Cc2ccc(F)cc2)[C@@H](C)C(F)(F)F)C1=O | ABL1 T315I phosphorylated | cell-free assay | competition with immobilised ligand | 1 µM | 87% |
| O=C(c1ccc(Nc2nccc(-c3cc4ccccc4s3)n2)cc1)N1CCC(N2CCCC2)CC1 | ABL1 Q252H phosphorylated | binding | competition with immobilised ligand | 1 µM | 6.4% |
| C[C@@H]1CN(c2cc(-c3nn(C)c4ccc(OC5(C)CC5)cc34)ncn2)C[C@H](C)O1 | Tyrosine-protein kinase ABL1, non-phosphorylated (ABL1, Homo sapiens, UniProt P00519, T315I) | cell-free assay | competition with immobilised ligand | 1 µM | 73% |
| C[C@@H](c1ccc(-n2cnc3c(N)ncnc32)cc1)N1CCc2nn(C)c(Cc3ccccc3)c2C1=O | ABL1 H396P phosphorylated | binding | competition with immobilised ligand | 0.1 µM | 79% |
| N[C@H]1CCN(c2nccc(-c3cnn4ncccc34)n2)C1 | ABL1 M351T | binding | – | 1 µM | 100% |
| CCN1CCN(Cc2ccc(C(=O)Nc3ccc(C)c(Oc4ccc5c(c4)CC(=O)N5)c3)cc2C(F)(F)F)CC1 | ABL1 H396P phosphorylated | binding | competition with immobilised ligand | 1 µM | 62% |
| Cc1cnn2ncc(-c3ccnc(N(C)C)n3)c2c1 | Tyrosine-protein kinase ABL1 (ABL1, Homo sapiens, UniProt P00519, E255K) | binding | – | 1 µM | 100% |
| O=C(NCC1CCOCC1)c1n[nH]cc1NC(=O)c1c(F)cccc1F | ABL1 T315I phosphorylated | binding | competition with immobilised ligand | 1 µM | 91% |
| c1cnn2ncc(-c3ccnc(N4CCC45COC5)n3)c2c1 | Tyrosine-protein kinase ABL1 (ABL1, Homo sapiens, UniProt P00519, T315I) | binding | – | 1 µM | 64% |
| O=C(c1ccc(Nc2ncc(Cl)c(-c3cc4ccccc4s3)n2)cc1)N1CCC(N2CCCC2)CC1 | ABL1 T315I phosphorylated | binding | competition with immobilised ligand | 1 µM | 3.3% |
| CN(C)c1ncc(F)c(-c2cnn3ncccc23)n1 | Tyrosine-protein kinase ABL1 (ABL1, Homo sapiens, UniProt P00519, H396P) | binding | – | 1 µM | 80% |
| COc1cnc(Nc2cccc(S(N)(=O)=O)c2)nc1N1CCN(c2ccccc2)C(=O)C1 | ABL1 H396P non-phosphorylated | binding | competition with immobilised ligand | 1 µM | 58% |
